Active and inactive are the calls of the source. The calls are words filed in the database; no cut-off is given here.
Assays:
[1] = AUC in cynomolgus monkey at 1 mg/kg, iv or 1 mg/kg, po; type: ADME, organism-based, Macaca fascicularis; details: in vivo
In short: (§1)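 Single-dose PK study in mouse and rat (2 mg/kg iv, 5 mg/kg po), cynomolgus monkey (1 mg/kg iv and po) and dog (0.1 mg/kg iv, 1 mg/kg po). Dosing vehicle was 1:4:5 EtOH/propylene glycol/PEG400. Clearance, Vss, half-life, Cmax, Tmax, AUC (μM h) and oral %F were derived from plasma levels.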

[2] = Plasma concentration in methoxamine-sensitised rabbit at 1 mg/kg, iv administered as 20 mins infusion; type: ADME, organism-based, Oryctolagus cuniculus
Oryctolagus cuniculus [3] = assay: Antiatrial fibrillation activity in methoxamine-sensitised rabbit assessed as plasma concentration required to show increase in atrial effective refractory period at 0.17 mg/kg, iv administered as 1 min infusion; type: functional, organism-based
In short: (§2)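 Rabbit, iv infusion of compound in DMF (0.17 mg/mL) with a 0.17 mg/kg maintenance dose. AERP was normalized to DMF vehicle, with time counted from the start of the maintenance infusion. Tissues were collected after 30 min. n = 3 rabbits; means ± standard error.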

Oryctolagus cuniculus [4] = assay: Antiatrial fibrillation activity in methoxamine-sensitised rabbit assessed as plasma concentration required to show 10% increase in atrial effective refractory period at 0.17 mg/kg, iv administered as 30 mins infusion; type: functional, organism-based; in short: as §2
[5] = Cmax in mouse at 2 mg/kg, iv or 5 mg/kg, po; type: ADME, organism-based; details: in vivo; in short: as §1
[6] = Plasma concentration in methoxamine-sensitised rabbit at 1 mg/kg, iv administered as 30 mins infusion; type: ADME, organism-based, Oryctolagus cuniculus
[7] = AUC in rat at 2 mg/kg, iv or 5 mg/kg, po; type: ADME, organism-based; details: in vivo; in short: as §1
Oryctolagus cuniculus [8] = assay: Antiatrial fibrillation activity in methoxamine-sensitised rabbit assessed as increase in atrial effective refractory period at 0.17 mg/kg, iv measured 15 mins post infusion relative to control; type: functional; in short: as §2
Oryctolagus cuniculus [9] = assay: Antiatrial fibrillation activity in methoxamine-sensitised rabbit assessed as increase in atrial effective refractory period at 0.17 mg/kg, iv administered as 30 mins infusion relative to control; type: functional; in short: as §2
[10] = Ratio of drug level in Sprague-Dawley rat brain to plasma at 3 mg/kg, iv administered as 10 mins infusion by LC-MS/MS analysis; type: ADME, organism-based; details: brain and plasma, read-out: BPR
[11] = Oral bioavailability in dog at 1 mg/kg; type: ADME, organism-based, Canis lupus familiaris; details: in vivo
In short: (§3)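 Single-dose PK in mouse and rat (2 mg/kg iv, 5 mg/kg po), cynomolgus monkey (1 mg/kg iv and po) and dog (0.1 mg/kg iv, 1 mg/kg po). Dosing vehicle was 1:4:5 EtOH/propylene glycol/PEG400. Parameters reported: clearance, Vss, half-life, Cmax, Tmax, AUC and oral bioavailability.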

Salmonella typhimurium = assay: Genotoxicity in Salmonella typhimurium by Ames test; type: toxicity; details: salmonella enterica subsp. enterica serovar typhimurium
[12] = AUC in dog at 0.1 mg/kg, iv or 1 mg/kg, po; type: ADME, organism-based, Canis lupus familiaris; details: in vivo; in short: as §1
[13] = Volume of distribution at steady state in dog at 0.1 mg/kg, iv or 1 mg/kg, po; type: ADME, organism-based, Canis lupus familiaris; details: in vivo, read-out: Vdss; in short: as §3
[14] = Half life in rat at 2 mg/kg, iv or 5 mg/kg, po; type: ADME, organism-based; details: in vivo; in short: as §1
Canis familiaris = assay: Antiarrhythmic activity in mongrel dog heart failure model assessed as reduction in mean number of pacing-induced atrial fibrillation at 0.1 to 0.3 mg/kg, po; type: functional, organism-based; details: Canis lupus familiaris
In short: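 Simultaneous atrio-ventricular pacing dog model of atrial arrhythmia. Compound was given orally at 0.1 or 0.3 mg/kg in 10% EtOH/40% propylene glycol/50% PEG 400. AF inducibility was scored as mean number of AF inductions and total AF duration, with QTc monitored and plasma concentration measured. n = 7 control, 5 (0.1 mg/kg) and 6 (0.3 mg/kg) dogs.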

[15] = Inhibition of calcium channel (unknown origin); design: species or system Homo sapiens
Oryctolagus cuniculus [16] = assay: Antiatrial fibrillation activity in methoxamine-sensitised rabbit assessed as plasma concentration required to show increase in atrial effective refractory period at 0.17 mg/kg, iv administered as 15 mins infusion; type: functional, organism-based; in short: as §2
[17] = Clearance in rat at 2 mg/kg, iv or 5 mg/kg, po; type: ADME, organism-based; details: in vivo; in short: as §1
[18] = Volume of distribution at steady state in rat at 2 mg/kg, iv or 5 mg/kg, po; type: ADME, organism-based; details: in vivo, read-out: Vdss; in short: as §3
[19] = Protein binding in rat plasma; type: ADME, cell-free; details: read-out: PPB
[20] = Plasma concentration in methoxamine-sensitised rabbit at 3 mg/kg, iv administered as 10 mins infusion; type: ADME, organism-based, Oryctolagus cuniculus
[21] = Clearance in cynomolgus monkey at 1 mg/kg, iv or 1 mg/kg, po; type: ADME, organism-based, Macaca fascicularis; details: in vivo; in short: as §1
[22] = Plasma concentration in methoxamine-sensitised rabbit at 3 mg/kg, iv administered as 20 mins infusion; type: ADME, organism-based, Oryctolagus cuniculus
Plasma = assay: Plasma concentration in pacing-induced mongrel dog heart failure model at 0.1 mg/kg, po; type: ADME, organism-based, Canis lupus familiaris; details: in vivo
In short: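 Simultaneous atrio-ventricular pacing dog model used to measure AF inducibility. Dogs were dosed orally at 0.1 mg/kg (n = 5) or 0.3 mg/kg (n = 6) in 10% EtOH/40% propylene glycol/50% PEG 400, and plasma concentration was measured alongside AF inductions and QTc.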

Oryctolagus cuniculus [23] = assay: Antiatrial fibrillation activity in methoxamine-sensitised rabbit assessed as increase in atrial effective refractory period at 1 mg/kg, iv administered as 30 mins infusion relative to control; type: functional
In short: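 Rabbit, iv dosing at 1 or 3 mg/kg. AERP was measured at 10, 20 and 30 min time points as % prolongation, and plasma compound concentration was measured at the same time points and correlated with the AERP change.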

[24] = Volume of distribution at steady state in cynomolgus monkey at 1 mg/kg, iv or 1 mg/kg, po; type: ADME, organism-based, Macaca fascicularis; details: in vivo, read-out: Vdss; in short: as §3

NS(=O)(=O)c1cncc(-c2nc(NCc3ccccn3)c3c(-c4ccccc4)cccc3n2)c1 [BMS-919373]
AUC [1]: 11 µM·h
concentration at 20 min [2]: 1.1 µM
Cp (Oryctolagus cuniculus [3]): 0.42 µM
Cp (Oryctolagus cuniculus [4]): 0.15 µM
Cmax [5]: 4 µM
concentration at 0.5 h [6]: 1.3 µM
AUC [7]: 49 µM·h
Activity (Oryctolagus cuniculus [8]): 9.5%
Activity (Oryctolagus cuniculus [9]): 12.7%
Kp at 10 min [10]: 0.1
bioavailability [11]: 64%
Activity (Salmonella typhimurium): Non-Toxic
AUC [12]: 590 µM·h
Vd [13]: 0.2 L/kg
half-life [14]: 3.2 h
Activity (Canis familiaris): Active
IC50 [15]: > 10 µM
Cp (Oryctolagus cuniculus [16]): 0.16 µM
clearance [17]: 0.198 L/h/kg
Vd [18]: 0.9 L/kg
fraction unbound [19]: < 0.01
concentration at 10 min [20]: 2.3 µM
clearance [21]: 0.192 L/h/kg
concentration at 20 min [22]: 3.6 µM
concentration (Plasma): 0.47 µM
Activity (Oryctolagus cuniculus [23]): 10.7%
Vd [24]: 1.2 L/kg
